# Measured values gathered from unrelated publications.
# Each line is one published result; the experiments were not run side by side.
# Cell line: PC-3
# Read-out: cell growth or viability
SMILES,test,conditions,quantity,result
CCc1c(C)c2ccc(OCC(=O)NN=Cc3ccc([N+](=O)[O-])cc3)cc2oc1=O,MTT,31.25 µg/mL,viability,22.2%
O=C(O)c1ccccc1Nc1cccc(C(F)(F)F)c1,SRB,48 h,GI50,> 30 µM
CCc1c(C)c2ccc(OCc3nnc(S)n3N)c(C)c2oc1=O,MTT,500 µg/mL,viability,3.08%
C=CC(=O)c1cccnc1Nc1cc(C(F)(F)F)ccc1OCc1ccccc1,SRB,48 h,GI50,19 µM
COc1ccc(-c2cc(-c3c(OC)cccc3OC)c3c(=O)[nH]c(=O)[nH]c3n2)cc1,MTT,48 h,IC50,41.5 µM
C=CC(=O)c1cccnc1Nc1cc(C(F)(F)F)ccc1OC,SRB,48 h,GI50,5.58 µM
Cc1nc(Nc2ccc3c(c2)/C(=C/c2ccccc2Cl)C(=O)N3)c2ccccc2n1,MTT,,IC50,2.45 µM
Cc1c(Cc2ccccc2)c(=O)oc2c(C)c(OCC(=O)NN=Cc3ccc(Cl)cc3)ccc12,MTT,1000 µg/mL,viability,2.23%
Cc1nc(Nc2ccc3c(c2)/C(=C/c2ccccc2)C(=O)N3Cc2ccccc2)c2ccccc2n1,MTT,,IC50,> 50 µM
COc1ccc(-c2cc(-c3cccc(Br)c3)c3c(=O)[nH]c(=O)[nH]c3n2)cc1,MTT,48 h,IC50,18.5 µM
Cc1nc(Nc2ccc3c(c2)C(C)(C)C(=O)N3)c2ccccc2n1,MTT,,IC50,34.3 µM
Cc1c(Cc2ccccc2)c(=O)oc2c(C)c(OCC(=O)NN=Cc3ccc([N+](=O)[O-])cc3)ccc12,MTT,500 µg/mL,viability,5.03%
COc1ccc(-c2cc(-c3ccccc3Cl)c3c(=O)[nH]c(=O)[nH]c3n2)cc1,MTT,48 h,IC50,28.4 µM
C=CCOc1ccc2c(C)c(CC)c(=O)oc2c1C,MTT,125 µg/mL,viability,95.8%
Cc1nc(NC(=O)N2CCC[C@H]2C(N)=O)sc1-c1ccnc(C(C)(C)C(F)(F)F)c1,MTT,,IC50,47.7 µM
COc1ccc(-c2cc(-c3ccccc3Cl)c3c(=O)n(C)c(=O)n(C)c3n2)cc1,MTT,48 h,IC50,6.79 µM
CCc1c(C)c2ccc(OCC(=O)NNC(=S)Nc3ccccc3)c(C)c2oc1=O,MTT,500 µg/mL,viability,2.61%
COc1ccc(-c2cc(-c3cc(OC)ccc3OC)c3c(=O)n(C)c(=O)n(C)c3n2)cc1,MTT,48 h,IC50,24.6 µM
CCCOc1nc(-c2cccc(O)c2)cc(-c2cc3cc(OC)ccc3nc2N2CCOCC2)c1C#N,MTT,72 h,IC50,0.0639 µM
COc1ccc(-c2cc(-c3ccc(Br)cc3)c3c(=O)n(C)c(=O)n(C)c3n2)cc1,MTT,48 h,IC50,8.58 µM
COc1cc2ncnc(N(C)c3ccc4c(c3)/C(=C/c3ccccc3)C(=O)N4C)c2cc1OC (mixture of isomers),MTT,,IC50,39.2 µM
Cc1c(Cc2ccccc2)c(=O)oc2c(C)c(OCC(=O)NN=Cc3ccccc3)ccc12,MTT,250 µg/mL,viability,14.1%
Cc1nc(Nc2ccc3c(c2)/C(=C/c2ccccc2C)C(=O)N3C)c2ccccc2n1,MTT,,IC50,15.9 µM
COc1ccc(-c2cc(-c3c(OC)cccc3OC)c3c(=O)n(C)c(=O)n(C)c3n2)cc1,MTT,48 h,IC50,18.6 µM
CC(=NNC(=O)COc1ccc2c(C)c(Cc3ccccc3)c(=O)oc2c1C)c1ccc(Br)cc1,MTT,250 µg/mL,viability,3.08%
